Sampled rows, rich in hits. Any-hit rate of the full collection: about 0.79%.
hIAP block – blocks human intestinal alkaline phosphatase. inhibition, % at 10 µM. actives 0.12% (n = 330,000). purified IAP, CDP-Star luminescence, 30 min. P09923;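 active = inhibition reaching a set limit with compound at 10 µM in the primary screen, cut at about 35% in these data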;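 note: plate controls were DMSO wells with enzyme for no effect and no-enzyme buffer wells for full effect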
Target sequence (P09923 whole entry, looked up): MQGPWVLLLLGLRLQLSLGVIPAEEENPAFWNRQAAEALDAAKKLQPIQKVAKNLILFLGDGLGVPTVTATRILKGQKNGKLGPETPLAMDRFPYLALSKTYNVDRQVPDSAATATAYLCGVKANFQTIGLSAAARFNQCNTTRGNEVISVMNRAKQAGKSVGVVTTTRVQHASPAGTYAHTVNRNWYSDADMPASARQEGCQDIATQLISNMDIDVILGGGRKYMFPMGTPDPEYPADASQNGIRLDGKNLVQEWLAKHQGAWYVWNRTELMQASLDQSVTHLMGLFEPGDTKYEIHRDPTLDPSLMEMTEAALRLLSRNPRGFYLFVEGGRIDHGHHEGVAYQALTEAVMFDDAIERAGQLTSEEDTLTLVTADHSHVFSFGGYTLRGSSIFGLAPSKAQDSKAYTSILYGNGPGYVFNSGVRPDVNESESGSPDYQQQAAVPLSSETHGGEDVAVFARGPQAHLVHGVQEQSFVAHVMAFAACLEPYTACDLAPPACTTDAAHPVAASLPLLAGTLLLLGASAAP
hIAP activ – increases human intestinal alkaline phosphatase activity; actives 0.16% (n = 330,000); P09923; purified human IAP, CDP-Star luminescence, 30 min; hits give high values; 1 = vehicle-only enzyme, 0 = enzyme-free background; AID 2524; activation factor at 10 µM;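 active = activation factor of the enzyme at least 2-fold when tested at 20 µM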
mIAP inh – mouse IAP inhibition; purified mouse IAP, CDP-Star luminescence, 30 min; inhibition, % at 10 µM; actives 0.2% (n = 330,000); AID 2806;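 active = inhibition of at least 40% at 10 µM in the primary screen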;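 note: plate controls were DMSO with enzyme for no effect and no enzyme wells for full effect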
bIAP inh – blocks bovine intestinal alkaline phosphatase activity; purified bovine IAP, CDP-star luminescence, 30 min; inhibition, % at 20 µM; 190,000 tested, under 10 active;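 active = over 50% inhibition of intestinal alkaline phosphatase at 20 µM in the single-dose screen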
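System: Purified bovine intestinal alkaline phosphatase (IAP) enzyme | Input: IAP diluted 1/65,000,000 in the well | Also added: CDP-star chemiluminescent phosphatase substrate, 30 µM final | Dosing: 20 µM single dose | Times: Enzyme reaction for 30 min at room temperature | Detection: Luminescence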
mIAP act – increases mouse intestinal alkaline phosphatase activity; activation factor at 10 µM; AID 2805; actives 0.24% (n = 330,000); muIAP, CDP-Star luminescence, 30 min; hits give high values; 1 = vehicle-only enzyme signal, 0 = enzyme-free wells;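 active = activation factor of at least 2 at 20 µM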
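Assay system: mouse IAP enzyme; Reagent: CDP-Star chemiluminescent phosphatase substrate; Compound: DMSO-dissolved test compounds; Incubation: 30 min, room temperature; Technique: luminescence from enzymatic CDP-Star hydrolysis; Controls: DMSO-only wells and no-enzyme negative control.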
bIAP act – increases bovine intestinal alkaline phosphatase activity. actives 0.17% (n = 200,000). activation factor at 20 µM. purified bovine IAP, CDP-star luminescence, 30 min; hits give high values; fold of DMSO-control signal, blank-subtracted;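 active = activation factor of 2 or more at 20 µM, a signal rise over negative controls twice the positive control's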
hIAP act confirm – human IAP activation confirmation. purified IAP, CDP-Star luminescence, 30 min; hits give low values. actives 10% (n = 880). shares compounds with hIAP activ. activation (%Activity, negative = activation), % at 8.3 µM;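 active = at least twofold enzyme activation in any of six single-dose repeats, which the averaged readout prints as negative percent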
* marks the source's active call; other numbers are inactive results; / = no result given.

SMILES	hIAP block	hIAP activ	mIAP inh	bIAP inh	mIAP act	bIAP act	hIAP act confirm
CSc1ccccc1NC(=S)NCc1ccc(Cl)cc1	40*	0.6	-14	/	1.1	/	-32
Cc1ccc2oc(C(=O)Nc3cc(C)on3)c(C)c2c1	-8	1.1	7	/	0.93	/	/
O=C(N/N=C/c1ccncc1)c1nc2ccccc2c(=O)[nH]1	-170	2.7*	-19	/	1.2	/	7
CC(Cc1ccc(Cl)cc1)N1CCC(n2nccc2NC(=O)C2CCCC2)CC1 (stereo not given)	-128	2.3*	-83	/	1.8	/	-3
Cc1nn(C)c(C(=O)NNC(=S)NCc2ccccc2)c1Cl	-104	2*	15	/	0.85	/	-141*
Cn1c(CNC(=O)CCNC(=O)c2cccc(F)c2)cc(=O)n(C)c1=O	38*	0.62	7	/	0.93	/	3
COc1cc(CN2CCC(n3nccc3NC(=O)CCCc3ccccc3)CC2)ccc1F	-101	2*	-72	/	1.7	/	41
CCC(=O)NNc1ncnc2c1cnn2-c1cccc(C)c1	-56	1.6	8	-31	0.93	1.3	/
COc1ccccc1OCCNC(=O)c1ccc(C)c(S(=O)(=O)N2CCOCC2)c1	-8	1.1	-6	/	1.1	/	/
CCOC(=O)C(=CNc1ccc(Oc2cccnc2)nc1)C(=O)OCC	1	0.99	3	/	0.97	/	/
Cc1ccc(SCc2nc3ccccc3[nH]2)cc1	-8	1.1	2	-4	0.98	1	/
O=C1/C(=C\c2ccc(O)c(O)c2)N=C2CCCCCN12	57*	0.43	37	/	0.63	/	-29
COc1ccc(NC(=O)NN2CCN(C)CC2)cc1OC	-14	1.1	-4	/	1	/	/
C=CCN1C=CC(=CC=C(C#N)C#N)C=C1	35*	0.65	31	/	0.69	/	-4
O=C(NNC1=NCCC1)c1ccc(Br)cc1	-161	2.6*	2	-1	0.98	1	-44
CCOC(=O)N1CCN(C(=O)c2ccc(OC)c(S(=O)(=O)N3CCOCC3)c2)CC1	-2	1	2	-3	0.97	1	/
Cc1ccc(C(=O)NNC(=O)CCCCC(=O)NNC(=O)c2ccc(C)cc2)cc1	-131	2.3*	-4	/	1	/	-23
COCc1ccc(CN2CCC(n3nccc3NC(=O)CCCc3ccccc3)CC2)o1	-33	1.3	-4	/	1	/	/
Cc1ccc(NC(=S)NCCSc2ccc(Cl)cc2)c(C)c1	0	1	-99	-15	2	1.1	/
CC(C)C(=O)Nc1c(-c2ccccc2Cl)c(=O)c2ccccc2n1C	8	0.92	6	/	0.94	/	/
CCOC(=O)c1cnc(SCC(=O)c2ccccc2)nc1N	35*	0.65	4	10	0.96	0.9	-436*
COc1ccc(S(=O)(=O)Nc2cc3c(cc2C(C)=O)OCO3)cc1	0	1	-23	1	1.2	1	/
COc1ccc(OC)c(N(CC(=O)NCCSC2CCCCC2)S(=O)(=O)c2ccccc2)c1	-8	1.1	-2	/	1	/	/
Cc1oc(-c2ccc(-c3ccccc3)cc2)nc1CN(CCO)C(C)C	-35	1.3	-2	/	1	/	/
Cc1cccc(NC(=S)NCC(c2ccccc2)N(C)C)c1 (stereo not given)	-3	1	-9	17	1.1	0.8	/
SMILES	hIAP block	hIAP activ	mIAP inh	bIAP inh	mIAP act	bIAP act	hIAP act confirm
O=c1c2c(-c3cccs3)csc2ncn1-c1ccc(Br)cc1	61*	0.39	14	6	0.86	0.9	-112*
CN1CCN(C(=O)c2ccc3c(c2)OCCO3)CC1	37*	0.63	0	11	1	0.9	8
Cn1ncc2c(NNC(=O)c3ccc(O)cc3)ncnc21	-19	1.2	30	-33	0.7	1.3	/
O=C(CSc1ccc2nnc(CCNC(=O)c3ccc(F)cc3)n2n1)NCc1ccco1	-18	1.2	6	/	0.94	/	/
CN1CCN(CCNC(=O)Cn2c(=O)c3cccn3c3ccc(F)cc32)CC1	39*	0.61	7	/	0.93	/	35
NC(=O)c1nc(-c2ccco2)nc2c1[nH]c(=O)n2-c1ccc(Cl)c(Cl)c1	-105	2.1*	29	/	0.71	/	-68
CS(=O)(=O)N1CCN(C(=O)c2cc(-c3ccncc3)nc3ccc(Cl)cc23)CC1	-145	2.5*	1	-2	0.99	1	8
O=[N+]([O-])c1ccc(O)c(/C=N/n2cnc3ccccc32)c1	13	0.87	3	9	0.97	0.9	/
CCN(C(=O)CSc1n[nH]c(-c2ccccc2)n1)c1c(N)n(Cc2ccccc2)c(=O)[nH]c1=O	2	0.98	-16	/	1.2	/	/
COc1ccc(OC)c(NC(=O)c2cc(-c3ccc(C)cc3O)n[nH]2)c1	-116	2.2*	-4	-37	1	1.4	-36
COc1ccccc1C1CN(c2ccccc2)N=C1c1cccs1 (stereo not given)	60*	0.4	-53	-25	1.5	1.2	-128*
Cn1nnnc1SCC(=O)NC(=O)c1cccc([N+](=O)[O-])c1	8	0.92	10	/	0.9	/	/
COc1cc(CN2CCc3ccc(NC(=O)CCc4ccccc4OC)cc3C2)ccc1O	36*	0.64	-20	/	1.2	/	-24
COc1ccccc1C(=O)NCC(=O)NNc1ncnc(N)c1[N+](=O)[O-]	-159	2.6*	25	-30	0.75	1.3	-31
COc1cc2c(C#Cc3cccnc3)c(-c3ccsc3)oc(=O)c2cc1OC	-2	1	-7	/	1.1	/	/
Cc1ccc2c(c1)C1C=CCC1C(C(=O)O)N2 (stereo not given)	/	/	/	7	/	0.9	/
COCCNC(=S)N=Nc1c(O)[nH]c2ccc([N+](=O)[O-])cc12	-141	2.4*	18	/	0.82	/	-40
Nc1oc2ccccc2c(=O)c1C=O	73*	0.27	11	7	0.89	0.9	15
COCCn1nnnc1C(c1cc2cc(C)ccc2[nH]c1=O)N1CCc2ccccc21 (stereo not given)	15	0.85	39	7	0.61	0.9	/
COc1cc(/C=C2\COC/C(=C\c3ccc(O)c(OC)c3)C2=O)ccc1O	11	0.89	42*	/	0.58	/	/
S=C(Nc1ccc(Nc2ccccc2)cc1)NC1CCCCCC1	-3	1	-19	11	1.2	0.9	/
O=C(c1ccccc1)c1c[nH]c(C(=O)NNc2ccccc2)c1	4	0.96	5	1	0.95	1	/
Cc1ccc(-c2[nH]ncc2C(=O)c2ccc(Br)cc2)c(O)c1	-105	2*	1	/	0.99	/	1
CCOC(=O)CC(NC(=O)CCc1c(C)nc2ncnn2c1C)c1ccc(C)cc1 (stereo not given)	18	0.82	4	-15	0.96	1.2	/
COc1ccccc1/C=C1\S/C(=N/NC(=O)c2cccc(Br)c2)NC1=O	-145	2.5*	-1	-5	1	1.1	2

High-throughput results deposited in PubChem BioAssay by Sanford-Burnham Center for Chemical Genomics.
